# Laboratory results taken from ChEMBL document CHEMBL4513216, “Probing the Open Global Health Chemical Diversity Library for Multistage-Active Starting Points for Next-Generation Antimalarials” (ACS Infect Dis, 2020).
# Assay: Toxicity liver stage against HepG2, at 10uM
# Assay type: cell-based
# Set-up: test concentration 10 uM, cell line HepG2-A16-CD81EGFP
# Conditions: human, HepG2-A16-CD81EGFP cells; read-out: INHIBITION
# Procedure, shortened: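 Uninfected HepG2-A16-CD81EGFP cells, 3 × 10^3 per well, 1536-well, plated on prespotted compound at 10 μM final, parasite-free screening media added to match infected plates; puromycin 10 μM positive, DMSO 0.5% negative; run in parallel with 48 h PbLuc assay at 37 °C, 5% CO2; viability by CellTiter-Glo luminescence, normalized to controls.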
structure (smiles),measurement,value
COCC(=O)N1CCCC(c2cc(C(F)F)n3ncnc3n2)C1 (stereo unspecified),cytotoxicity at 10 µM,-8.43%
CN1CCCn2c(nc(CNC(=O)c3nccn3C)cc2=O)C1,cytotoxicity at 10 µM,4.68%
CCOC(=O)CN(CC(F)(F)F)C(=O)c1nc(C)n2ccccc12,cytotoxicity at 10 µM,-20.9%
O=C(NCC1CC1)[C@H]1C[C@@H]2[C@@H](C1)OCCN2Cc1cccnc1,cytotoxicity at 10 µM,4.09%
O=S(=O)(C1CC1)N1CCc2c(CN3CCOCC3)cncc2C1,cytotoxicity at 10 µM,-0.514%
O=C(NC[C@]12COC[C@H]1CN(Cc1nccs1)C2)N1CCCC1,cytotoxicity at 10 µM,-7.27%
Cc1ccc(C(=O)NCCC2CN(c3cnn(C)c(=O)c3)CCO2)s1 (stereo unspecified),cytotoxicity at 10 µM,-1.38%
N#Cc1ccccc1N1CCCN(CC(=O)Nc2ccc(Cl)cn2)CC1,cytotoxicity at 10 µM,-0.539%
CCC(=O)NCC1(O)CCC(C(C)(C)C)CC1 (stereo unspecified),cytotoxicity at 10 µM,5.81%
COc1cc(N2CCCC3(CCN(c4cncnc4)C3=O)C2)ncn1 (stereo unspecified),cytotoxicity at 10 µM,-103%
Cc1nn(C)cc1CN1CCC(c2ncc(Cl)cc2S(C)(=O)=O)CC1,cytotoxicity at 10 µM,-0.1%
Cc1nccn1C1(C(=O)O)CCN(Cc2ccc3occc3c2)CC1,cytotoxicity at 10 µM,-1.61%
CN1CCCC(c2ccnc(C(=O)NCC3CC3)c2)C1 (stereo unspecified),cytotoxicity at 10 µM,3.89%
Cc1ccc(C)c(OCC(O)CN(C)CC(=O)Nc2cc(C)on2)c1 (stereo unspecified),cytotoxicity at 10 µM,-14.4%
CC(C)(N)C(=O)N1CCCC(c2cncc(Oc3cccnc3)n2)C1 (stereo unspecified),cytotoxicity at 10 µM,-20.6%
CN1CCC(O)(CCNC(=O)[C@@]23CNC[C@@H]2CN(C2CCCC2)C3)CC1,cytotoxicity at 10 µM,-1.92%
CCCS(=O)(=O)NC1CCN(c2cccc(F)c2C#N)CC1,cytotoxicity at 10 µM,-5.6%
COc1cc(NC(=O)NC2CCCC2)ccc1N1CCOC1=O,cytotoxicity at 10 µM,-7.09%
O=C(CN1CCC(c2cccc(F)c2)C1)NCC(F)(F)F (stereo unspecified),cytotoxicity at 10 µM,-10.4%
CCCc1nc(NCCOC)c2c(n1)c(C)nn2CC,cytotoxicity at 10 µM,3.36%
O=C(NCCC(=O)N1CCCc2ccccc21)c1c(O)cc(F)cc1F,cytotoxicity at 10 µM,1.35%
CSCCC(=O)NCc1cc2n(n1)CCN(C(=O)N(C)C)C2,cytotoxicity at 10 µM,-5.77%
Cc1cc(CN(C)C(=O)NC2CCN(C3CC3)CC2)no1,cytotoxicity at 10 µM,-3.6%
COc1cccc(OC)c1CN1CCC2(CC(Nc3ccncn3)C2)C1 (stereo unspecified),cytotoxicity at 10 µM,3.71%
COc1ccc(-n2cc3[nH][nH]c(=O)n3c2=O)cc1,cytotoxicity at 10 µM,10.3%
CN(Cc1ncnn1C)C(=O)c1ccccc1NCc1ccccc1,cytotoxicity at 10 µM,15.3%
COc1ccccc1CC(=O)NC(CC(=O)O)c1ccc(C)cc1 (stereo unspecified),cytotoxicity at 10 µM,11.2%
Cc1cccnc1NCCNC(=O)C1CCN(C(=O)N(C)C)CC1,cytotoxicity at 10 µM,1.99%
O=S(=O)(c1ccccc1)N1CCCN(CCCn2ccnc2)CC1,cytotoxicity at 10 µM,-9.17%
CN1CCN(C(=O)c2cnn(-c3ccccc3Cl)c2)CC1,cytotoxicity at 10 µM,-5.51%
O=C(CN1CCc2c(ncn2C2CC2)C1)NC1CC1,cytotoxicity at 10 µM,1.01%
COc1cccc(C(C)N2CCN(S(C)(=O)=O)CC2)c1 (stereo unspecified),cytotoxicity at 10 µM,-8.42%
C[S+]([O-])CCNC(=O)N1CCN(c2cc(F)ccc2F)CC1 (stereo unspecified),cytotoxicity at 10 µM,-13.4%
CN(Cc1ccco1)Cc1ccccc1CNC(=O)c1cc[nH]n1,cytotoxicity at 10 µM,-8.11%
CN1CCCN(CC(=O)N2CCc3[nH]c(-c4ccccc4)nc3C2)CC1,cytotoxicity at 10 µM,-0.0342%
N#Cc1cccc(Cl)c1NCCc1n[nH]c(=O)[nH]1,cytotoxicity at 10 µM,60.1%
CC1CN(C(=O)NCCCn2cncn2)CCO1 (stereo unspecified),cytotoxicity at 10 µM,-6.82%
CN1CCC(n2nc(CC3CC3)nc2-c2ccc(F)cc2Cl)CC1,cytotoxicity at 10 µM,-1.84%
Cc1c(C)n(CC(O)CN2CCCCCC2)c2c(Cl)cccc12 (stereo unspecified),cytotoxicity at 10 µM,-21.9%
Cc1cccc(CN2C(=O)CO[C@@H]3CN(Cc4nccn4C)C[C@H]32)c1,cytotoxicity at 10 µM,-16.7%
Cn1nc(C(=O)NCc2ccccc2C(F)(F)F)c2c1CCS(=O)(=O)C2,cytotoxicity at 10 µM,5.37%
CS(=O)(=O)NCCC1CCCCN1C(=O)NCc1ccccn1 (stereo unspecified),cytotoxicity at 10 µM,-0.871%
O=C(NCc1ccncc1)N1CCSCC1c1ccc(Cl)cc1 (stereo unspecified),cytotoxicity at 10 µM,1.6%
N#CC1(C(=O)N2C[C@@H]3CC[C@H]2CN(Cc2cscn2)C3)CCOCC1,cytotoxicity at 10 µM,2.39%
CCS(=O)(=O)NCC(=O)N1CCC(c2cc3ccccc3[nH]2)CC1,cytotoxicity at 10 µM,-7.79%
CCCc1noc(-c2cn(CC(=O)N(CC)CC)nn2)n1,cytotoxicity at 10 µM,3.35%
CN(C)c1cc(C(=O)N2CCN(c3cnccn3)CC2)ccn1,cytotoxicity at 10 µM,-7.64%
COc1ccc(NC(=O)NCC(O)c2ccc(F)cc2F)c(OC)c1 (stereo unspecified),cytotoxicity at 10 µM,2.79%
COc1ccccc1CC(C)CC(=O)O (stereo unspecified),cytotoxicity at 10 µM,12.9%
CS(=O)(=O)N1CCC(c2ccncn2)CC1,cytotoxicity at 10 µM,6.77%
CCc1oc(C(=O)N2CC[C@@H]3CC[C@H](C2)N3)cc1CN(CC)CC,cytotoxicity at 10 µM,4.83%
Cc1cc(N2CCOCC2)nc(N(C)CCO)c1C#N,cytotoxicity at 10 µM,2.17%
CN(C)C(=O)CC1CC2(CCN(CC3CC3)CC2)Oc2ccccc21 (stereo unspecified),cytotoxicity at 10 µM,-3.51%
COc1cc(C2(C(=O)NCC(=O)NC3CC3)CC2)ccc1C,cytotoxicity at 10 µM,-17.4%
CCCn1ccc(C(=O)N2CCC(C)CC2)n1,cytotoxicity at 10 µM,-7.01%
COCCN1C=NC2(CCC(C(=O)Nc3ccc(C)cc3)CC2)C1=O (stereo unspecified),cytotoxicity at 10 µM,15.1%
CC(C)CCN1CCC2(CNS(=O)(=O)c3cccnc3O2)C1 (stereo unspecified),cytotoxicity at 10 µM,4.1%
COc1nc2ccn(CCNc3cc(C)ccn3)c(=O)c2cc1C#N,cytotoxicity at 10 µM,11.7%
O=C(c1ccccn1)N1CCC(S(=O)(=O)c2ccccc2)C1 (stereo unspecified),cytotoxicity at 10 µM,3.26%
CC(=O)N1CCC2(C1)c1ccccc1S(=O)(=O)N2Cc1ccccc1 (stereo unspecified),cytotoxicity at 10 µM,-127%
COCCN1C[C@@H]2CN(Cc3ccsc3)CCC[C@]2(C(=O)O)C1,cytotoxicity at 10 µM,-10.6%
CCc1nccn1C1CCCN(C(=O)c2ccc3nnc(C)n3c2)C1 (stereo unspecified),cytotoxicity at 10 µM,-8.95%
Cc1nc(N2CCN(C(=O)c3ccccc3)CC2)c2cnn(C)c2n1,cytotoxicity at 10 µM,-11.5%
CCc1nccn1C1CCCN(C(=O)CCc2nccs2)C1 (stereo unspecified),cytotoxicity at 10 µM,-14.3%
O=C(c1ccc(S(=O)(=O)N2CCSCC2)cc1)N1CCC(O)C1 (stereo unspecified),cytotoxicity at 10 µM,4.91%
O=C1C(NCc2ccc3c(c2)CCO3)CCN1Cc1ccccc1 (stereo unspecified),cytotoxicity at 10 µM,6.39%
CC(=O)NCc1nc(CC(C)C)nn1-c1cccc(C)c1,cytotoxicity at 10 µM,6.54%
CCN(CC)S(=O)(=O)c1ccc(C(=O)NC(C)(C)C)cc1,cytotoxicity at 10 µM,-6.79%
CN(C)S(=O)(=O)N1CC[C@]2(O)CCN(c3nc4ccccc4s3)C[C@@H]2C1,cytotoxicity at 10 µM,-1.82%
OCC1CCCN1c1cc(NCc2ccc(Cl)s2)ncn1 (stereo unspecified),cytotoxicity at 10 µM,-2.96%
Cc1c(NCCO)cccc1OC1CCCC1,cytotoxicity at 10 µM,3.1%
CNC(=O)c1cccc(NCCOc2ccc(CC#N)cc2)c1C,cytotoxicity at 10 µM,-0.662%
Cc1cc(NC(=O)CN2CCc3nn(C)c(=O)cc3C2)on1,cytotoxicity at 10 µM,-1.45%
Cc1nc(CN2CCCCC2CCc2ccc(O)cc2)no1 (stereo unspecified),cytotoxicity at 10 µM,1.18%
CC(=O)c1cc(CN2CCCCC2c2nc3cc(F)ccc3[nH]2)cs1 (stereo unspecified),cytotoxicity at 10 µM,-1.08%
COc1cc(C)ccc1C(=O)N1C[C@@H](CN(C)CCO)[C@@H](CO)C1,cytotoxicity at 10 µM,1%
CS(=O)(=O)N1CCc2[nH]nc(Cc3cccs3)c2C1,cytotoxicity at 10 µM,1.44%
Cc1ccc(S(=O)(=O)c2ncccc2CN2CCOCC2)cc1,cytotoxicity at 10 µM,-41%
COC1CCN(S(=O)(=O)N2CC(c3ccccc3)C(C)(C)C2)CC1 (stereo unspecified),cytotoxicity at 10 µM,3.64%
O=C(c1ccc(-n2ccnn2)cc1)N(CC1CC1)c1cccnc1,cytotoxicity at 10 µM,22.5%
O=C(NCc1cccc(F)c1)N1CCC2(CC(=O)N(c3ccsc3)C2)C1 (stereo unspecified),cytotoxicity at 10 µM,-10%
CCOCc1nc(-c2ccc(F)cc2Cl)n(C)n1,cytotoxicity at 10 µM,-10.2%
O=C(CC1CC1)N1CCC(O)(CN2CCN(c3ccccc3)CC2)C1 (stereo unspecified),cytotoxicity at 10 µM,-11.2%
CN(CC(=O)NC(C)(C)C)C(=O)C1CC(c2cccc(F)c2)=NO1 (stereo unspecified),cytotoxicity at 10 µM,19.5%
c1cc(C2CCN(c3cnccn3)CC2)ccn1,cytotoxicity at 10 µM,3.94%
O=C1COc2cc(C(=O)NS(=O)(=O)c3cccc(Cl)c3)ccc2N1,cytotoxicity at 10 µM,-4.01%
COc1cc(N2CCC3(CC2)CC(N2CCOCC2)CO3)ncn1 (stereo unspecified),cytotoxicity at 10 µM,3.44%
COCC1CCN(S(=O)(=O)N2C[C@@H](C)[C@](O)(C3CC3)C2)CC1,cytotoxicity at 10 µM,0.23%
CCCS(=O)(=O)CCN1CCN(c2cc(F)ccc2F)CC1,cytotoxicity at 10 µM,-10%
Cn1cc(CCNC(=O)CCc2ccc3c(c2)OCO3)cn1,cytotoxicity at 10 µM,-7.15%
CCC(=O)N1CSCC1C(=O)N(C)CCc1ccccc1 (stereo unspecified),cytotoxicity at 10 µM,19.5%
CNC(=O)C(CCSC)NC(=O)c1ccc2ccccc2n1 (stereo unspecified),cytotoxicity at 10 µM,-1.35%
O=C(C(CNCc1ccncc1)c1ccccc1)N1CCOCC1 (stereo unspecified),cytotoxicity at 10 µM,-19%
CC(C)(C)c1ncc(C(=O)NCCSc2ccccn2)c(O)n1,cytotoxicity at 10 µM,-0.494%
Cc1nc(CN(C)C2CCN(CCc3ccccn3)C2)no1 (stereo unspecified),cytotoxicity at 10 µM,-3.85%
O=C(NCc1ccc(Cl)s1)c1cc(CN2CCCC(O)C2)on1 (stereo unspecified),cytotoxicity at 10 µM,-52.3%
COc1ccc2c(c1)[C@@H](CCNC(C)=O)CC(C)(C)O2,cytotoxicity at 10 µM,-6.33%
O=c1n(Cc2ccccn2)nc(C2CCNCC2)n1Cc1ccccc1,cytotoxicity at 10 µM,2.69%
Cn1nc(C2CN(C(=O)c3ccncc3)C2)c2nccnc21,cytotoxicity at 10 µM,-8.8%
COc1ccccc1C(C)(C)NC(=O)NCCC(=O)NC1CCCC1,cytotoxicity at 10 µM,8.42%
COCc1nn(C)c2c1CCN(Cc1cnn(C)c1)C2,cytotoxicity at 10 µM,-4.37%
COCCn1cc2c(n1)C(CNS(C)(=O)=O)OCC2 (stereo unspecified),cytotoxicity at 10 µM,0.763%
Cc1noc(C[C@@H]2COC[C@H]3CN(S(C)(=O)=O)C[C@@H]23)n1,cytotoxicity at 10 µM,12.2%
COc1cc2nc(NCc3cc(C)on3)nc(N)c2cc1OC,cytotoxicity at 10 µM,-3.34%
CCN(Cc1ccncc1)C1CCCN(Cc2ccc(F)cc2OC)C1 (stereo unspecified),cytotoxicity at 10 µM,-3.73%
c1cc(C2CCCN2CC2CCCCC2)n[nH]1 (stereo unspecified),cytotoxicity at 10 µM,-1.83%
Cc1cnn(C2CCCN(C(=O)c3cc(Cl)c4c(c3)OCO4)C2)c1 (stereo unspecified),cytotoxicity at 10 µM,-5.25%
CCC(C(=O)NCC1CCN(c2cnn(C)c(=O)c2)CC1)n1cccn1 (stereo unspecified),cytotoxicity at 10 µM,6.01%
CC(=O)c1ccc(OCC(=O)NS(=O)(=O)c2ccc(C)s2)cc1,cytotoxicity at 10 µM,-8.9%
COCC(=O)NCC1CCC(c2nnc(-c3ccncc3)o2)CC1 (stereo unspecified),cytotoxicity at 10 µM,-3.49%
CCCc1cc(N2CCCC2Cn2nc(C)cc2C)n2ncnc2n1 (stereo unspecified),cytotoxicity at 10 µM,2.48%
